T cell modulator: modulates CD8 T cell binding to vesicles | 2C CD8+ T cell-vesicle binding, flow cytometry; active compounds read low | 0.068% of 330,000 active | response (vesicle binding), % at 7 µM;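 active means response, share of CD8 T cells binding vesicles, and their 90th percentile fluorescence all below set limits, cut at about 80% in these data, passing the limit was not always enough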;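 further: values below 100% mean blocked vesicle binding to the CD8+ T cells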
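incubation = binding step 1.5 h, 37 °C, antibody labelling 20 min, ice | test system = 2C mouse CD8+ T cells | read-out basis = percent CD8+ FL2 mean versus row control | controls = Peptide-free naked vesicles (low) and QL9 vesicles with 0.7% DMSO vehicle (high) | detection = flow cytometry of vesicle-bound cells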
Rce1 inhib: yeast Ras-converting enzyme inhibition; Q03530; yeast membranes, quenched prenylated peptide cleavage fluorescence; calls only; 0.27% of 290,000 active; AID 2563;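 active means fall in fluorescence gain of 50% or more versus controls, with final raw signal at or below 3038400; inconclusive means same 50% fall but final raw signal above 3038400; inactive means fall in fluorescence gain under 50%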
Target sequence (Q03530 whole entry, looked up): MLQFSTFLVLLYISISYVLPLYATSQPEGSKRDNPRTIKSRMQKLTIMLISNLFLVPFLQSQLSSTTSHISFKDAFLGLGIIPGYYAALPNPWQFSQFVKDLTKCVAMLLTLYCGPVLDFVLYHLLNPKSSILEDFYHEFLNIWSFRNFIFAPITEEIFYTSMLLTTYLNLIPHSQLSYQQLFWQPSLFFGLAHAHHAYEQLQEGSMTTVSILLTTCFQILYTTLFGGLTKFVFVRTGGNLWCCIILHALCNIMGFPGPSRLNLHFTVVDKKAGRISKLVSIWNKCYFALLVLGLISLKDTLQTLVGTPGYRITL
PolyA inh: yeast polyadenylation inhibition | S. cerevisiae SKY197-pL101 polyadenylation reporter, beta-gal luminescence; efflux-impaired pdr1/pdr3 knockout yeast; score 100 = 6 SD above DMSO | 0.02% of 300,000 active | activity score, % at 12 µM;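 active means lowest replicate activity score at least 50, where 100 means six control SD above control mean; inconclusive means lowest score under 50 but half or more replicates reach 50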;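 further: yeast exposed to compound for 9 h at 30 °C; higher score means more reporter readthrough which indicates perturbed polyadenylation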
aDG glyco up: increases alpha dystroglycan glycosylation; AID 624168; activation, % at 10 µM; 0.22% of 360,000 active; Pro5-aDG cells, alpha-DG glycosylation AlphaScreen (IIH6); 0% Pro5, 100% B10-LARGE cell signal;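 active means activation of at least 8% versus controls, or a plate z-score of at least 8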;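 further: Pro5 are CHO cells carrying HIG-tagged alpha-DG that lacks glycosylation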
Each line names hits and unclear results; the compound was inactive in the other large screens. A selection: hits, their analogues and other compounds. The true share with any hit is near 0.51%.

CCC(COC)NC(=O)CCc1nnc(Cc2cccc(C(F)(F)F)c2)o1 (centres undefined)	Rce1 inhib active
COc1ccc(NS(=O)(=O)c2cccc(NC(=O)c3ccc(Cl)nc3)c2)cc1	aDG glyco up 8.5
Cc1cc(C(=O)c2ccc3ccccc3c2)c(C)o1	none
COC(=O)Cc1ccc(NC(=S)Nc2cccc(C)n2)cc1	none
CC1CNC(=S)N(c2ccc(F)cc2)C1=O (centres undefined)	none (no result: T cell modulator, Rce1 inhib, PolyA inh)
O=c1c2ccccc2sc2ccc(C#CC3(O)CCCCC3)cc12	none
Cc1ccc(NC(=O)Cn2c(=S)[nH]c3ccccc32)cc1	none
CCN(CC)CCn1c2ccccc2c2cnc(N=CN(C)C)c(C#N)c21	Rce1 inhib active
Oc1ccc(/C=N/n2cc(-c3ccccc3)[nH]c2=S)cc1	Rce1 inhib active
Cc1ccc2c(c1)C(=O)C(=O)N2CCCOc1ccccc1	Rce1 inhib active
CCC(=O)N1CCN(c2ccc(NC(=O)c3cc4ccccc4o3)cc2Cl)CC1	Rce1 inhib active
Cc1cc2cc(C#N)c(NCCNC(=S)NCCCN3CCOCC3)nc2cc1C	Rce1 inhib active
O=C(CN1C(=O)NC2(CCOc3ccccc32)C1=O)NCCc1ccccc1 (centres undefined)	none (no result: Rce1 inhib, PolyA inh)
COCCN1C(=O)C(=O)/C(=C(/O)c2cccc(OC)c2)C1c1ccc(C)o1 (centres undefined)	T cell modulator 75
Nc1cccc2nc3ccccc3cc12	Rce1 inhib active
CON(c1nc(N(C)C)nc(N(C)C)n1)S(=O)(=O)c1ccccc1Cl	none
CC(=O)N[C@@H](C)c1nc2ccccc2n1CCCN1CCN(c2nc(-c3ccc(C)cc3)cs2)CC1	Rce1 inhib active
CCN(CC)CCCNC(=O)c1cc2c(-c3cccc(OC)c3)nn(C)c2s1	Rce1 inhib active
CCn1cc(/C=C(\NC(=O)c2ccccc2Cl)C(=O)N2CCOCC2)c2ccccc21	Rce1 inhib active
CSc1ccccc1CNC(=O)C1(C)CCCN1CC(C)C (centres undefined)	none (no result: T cell modulator, Rce1 inhib, PolyA inh)
c1ccc(-c2nnc(-c3ccccc3)c(-c3c[nH]c4ccccc34)n2)cc1	none
CN1CCN(CCCNC(=O)c2cc3c(=O)n(C)c4ccccc4c3s2)CC1	Rce1 inhib active
CCc1cc(=O)oc2c3c(cc(OCC(=O)NCc4ccccn4)c12)OC(C)(C)CC3	none
CCCCN(C)CCNC(=O)c1cc2c(-c3cccc(OC)c3)nn(C)c2s1	Rce1 inhib active
CC(C)NC(=O)CCc1nnc(Cc2cccc(C(F)(F)F)c2)o1	none
Cc1cccc(OCCCN2C(=O)C(=O)c3cc(C)ccc32)c1	Rce1 inhib active
C[C@H](CO)N1C[C@H](C)[C@@H](CN(C)C(=O)Nc2ccc3c(c2)OCO3)Oc2ccc(NC(=O)NC3CCCCC3)cc2C1=O	none (no result: Rce1 inhib, PolyA inh)
CC(Sc1nc2ccccc2[nH]1)C(=O)NC1CCCCC1C (centres undefined)	T cell modulator 49.0
N#Cc1cccc(S(=O)(=O)NNC(=O)C23CC4CC(CC(C4)C2)C3)c1	T cell modulator 58.3 (no result: Rce1 inhib, PolyA inh)
COc1ccc(S(=O)(=O)N2CCCCC2)cc1NC(=O)Cc1cccc(C(F)(F)F)c1	none (no result: T cell modulator, Rce1 inhib, PolyA inh)
Cc1ccc(OCCCN2C(=O)C(=O)c3cc(C)ccc32)cc1	PolyA inh inconclusive
CCOc1ccc2oc(C(=O)Nc3cc(C)ccn3)c(C)c2c1	none
C/C(=N\NC(=O)Cn1cc([N+](=O)[O-])cn1)c1ccco1	T cell modulator 0.0
CC1=C(C(=O)Nc2cc(C(=O)N3CCN(c4ccc(Cl)cc4)CC3)ccc2C)SCCO1	none (no result: T cell modulator, Rce1 inhib, PolyA inh)
CC1=CN2C(=NC(=O)CC2(C)C(=O)N(CC(=O)NC2CCCC2)Cc2ccccc2)C=C1 (centres undefined)	Rce1 inhib inconclusive
COc1ccc(CN(C)C(=O)CCNS(=O)(=O)c2ccccc2)c(OC)c1	none (no result: T cell modulator, Rce1 inhib, PolyA inh)
Nc1nc2c(ncn2COC(CO)CO)c(=O)[nH]1	Rce1 inhib active
COc1ccc(-c2cc3nc(C)c(CCC(=O)N4CCN(c5ccccn5)CC4)c(C)n3n2)c(OC)c1	Rce1 inhib active
Cc1nc2c(C)cccn2c(=O)c1NC(=O)COc1ccccc1	Rce1 inhib active
COc1cccc(-c2cc(C(F)(F)F)n3ncc(S(=O)(=O)c4ccccc4)c3n2)c1	Rce1 inhib active
COc1ccc(NC(=O)C(c2ccnc3ccccc23)n2c(=O)c(-c3ccccc3)nc3ccccc32)cc1 (centres undefined)	none (no result: T cell modulator, Rce1 inhib, PolyA inh)
O=C(c1ccc([N+](=O)[O-])cc1)N1CCC(Cc2ccccc2)CC1	none
CCN(CC)S(=O)(=O)c1cccc(-c2n[nH]c(=S)n2CC(C)C)c1	none
Cc1cc(N2CCN(c3nc4ccccc4s3)CC2)n2ncnc2n1	aDG glyco up 4.2
O=C(O)C1Sc2[nH]c(=O)sc2C2c3ccc(O)cc3OC(=O)C12 (centres undefined)	Rce1 inhib active (no result: PolyA inh)

Compound activity: PubChem BioAssay, several laboratories
